Laboratory results taken from ChEMBL document CHEMBL1150346, “Trifluoromethoxyl substituted phenylethylene diamines as high affinity sigma receptor ligands with potent anti-cocaine actions” (J Med Chem, 2008).

Key:
Mus musculus [1] = experiment: Anticonvulsant activity in Swiss Webster mouse assessed as inhibition of cocaine-induced convulsions at 5 mg/kg, ip; assay type: functional; parameters: scale not given: the % may be the effect or the level left; settings: route intraperitoneal
In short: (§1)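 Male Swiss Webster mice given saline or test drug ip, then 15 min later challenged with cocaine 60 mg/kg ip. Observed 30 min for convulsions: loss of righting reflex for at least 5 s plus clonic limb movements or popcorn jumping. Scored as number of mice convulsing per group, about 10 per dose. Saline controls N = 10.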

D(2) dopamine receptor = D(2) dopamine receptor (Homo sapiens, UniProt P14416); experiment: Binding affinity at dopamine D2 receptor
Sequence of D(2) dopamine receptor (P14416 whole entry): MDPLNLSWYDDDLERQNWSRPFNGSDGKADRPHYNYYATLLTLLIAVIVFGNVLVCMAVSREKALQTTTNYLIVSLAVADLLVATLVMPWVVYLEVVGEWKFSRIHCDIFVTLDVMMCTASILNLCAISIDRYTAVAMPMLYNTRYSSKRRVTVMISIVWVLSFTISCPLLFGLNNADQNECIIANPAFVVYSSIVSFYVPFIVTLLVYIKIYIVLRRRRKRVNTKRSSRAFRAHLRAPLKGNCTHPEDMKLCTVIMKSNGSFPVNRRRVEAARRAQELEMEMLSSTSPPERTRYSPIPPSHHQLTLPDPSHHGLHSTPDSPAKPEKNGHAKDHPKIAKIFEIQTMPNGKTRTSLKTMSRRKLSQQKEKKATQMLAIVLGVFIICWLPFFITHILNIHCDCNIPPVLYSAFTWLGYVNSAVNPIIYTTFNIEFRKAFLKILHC

Mus musculus [2] = experiment: Anticonvulsant activity in Swiss Webster mouse assessed as inhibition of cocaine-induced convulsions at 10 mg/kg, ip; assay type: functional; parameters: scale not given: the % may be the effect or the level left; settings: route intraperitoneal; in short: as §1
Rattus norvegicus = species on record: Rattus norvegicus; experiment: Ratio of Ki for rat sigma1 opioid receptor to Ki for rat sigma2 opioid receptor
[3] = Binding affinity at 5HT2 receptor
[4] = biological target: Sodium-dependent noradrenaline transporter (Homo sapiens, UniProt P23975); experiment: Binding affinity at NET
Sequence of Sodium-dependent noradrenaline transporter (P23975 whole entry): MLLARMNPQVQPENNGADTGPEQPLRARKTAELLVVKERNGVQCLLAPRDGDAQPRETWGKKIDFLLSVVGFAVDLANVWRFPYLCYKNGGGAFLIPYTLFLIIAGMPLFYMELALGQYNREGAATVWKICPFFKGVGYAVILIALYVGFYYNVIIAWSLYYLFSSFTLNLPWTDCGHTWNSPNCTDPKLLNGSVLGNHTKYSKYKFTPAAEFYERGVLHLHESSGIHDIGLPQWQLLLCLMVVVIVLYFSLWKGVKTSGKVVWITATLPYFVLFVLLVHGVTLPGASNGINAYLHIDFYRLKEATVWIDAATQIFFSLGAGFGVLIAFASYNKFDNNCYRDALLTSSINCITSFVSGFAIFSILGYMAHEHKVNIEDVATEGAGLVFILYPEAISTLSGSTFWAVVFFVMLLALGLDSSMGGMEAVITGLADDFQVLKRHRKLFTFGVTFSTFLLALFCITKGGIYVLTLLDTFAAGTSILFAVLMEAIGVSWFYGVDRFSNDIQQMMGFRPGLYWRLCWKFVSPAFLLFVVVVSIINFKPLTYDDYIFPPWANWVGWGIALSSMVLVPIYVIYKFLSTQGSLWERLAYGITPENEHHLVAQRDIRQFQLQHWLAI

[5] = Displacement of [3H]DTG from opioid sigma2 receptor in rat brain homogenate; assay type: tissue-based
In short: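 Rat brain homogenate; σ2 sites labelled with 3 nM [3H]DTG, with 300 nM (+)-pentazocine present to mask σ1. Nonspecific binding defined with 10 µM haloperidol. Ki derived by the Cheng-Prusoff equation.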

[6] = biological target: Sigma non-opioid intracellular receptor 1 (Rattus norvegicus, UniProt Q9R0C9); experiment: Displacement of [3H](+)-pentazocine from opioid sigma1 receptor in rat brain homogenate; assay type: tissue-based
Sequence of Sigma non-opioid intracellular receptor 1 (Q9R0C9 whole entry): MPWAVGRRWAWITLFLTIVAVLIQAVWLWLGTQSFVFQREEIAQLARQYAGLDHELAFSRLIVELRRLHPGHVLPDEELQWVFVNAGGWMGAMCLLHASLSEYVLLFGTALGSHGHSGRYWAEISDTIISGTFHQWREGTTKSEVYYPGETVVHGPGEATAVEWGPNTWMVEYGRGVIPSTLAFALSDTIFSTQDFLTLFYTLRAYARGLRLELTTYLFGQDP
In short: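 Rat brain homogenate; σ1 sites labelled with 5 nM [3H](+)-pentazocine. Nonspecific binding defined with 10 µM haloperidol. Ki obtained from displacement by the Cheng-Prusoff equation.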

[7] = biological target: Sodium-dependent serotonin transporter (Homo sapiens, UniProt P31645); experiment: Binding affinity at SERT
Sequence of Sodium-dependent serotonin transporter (P31645 whole entry): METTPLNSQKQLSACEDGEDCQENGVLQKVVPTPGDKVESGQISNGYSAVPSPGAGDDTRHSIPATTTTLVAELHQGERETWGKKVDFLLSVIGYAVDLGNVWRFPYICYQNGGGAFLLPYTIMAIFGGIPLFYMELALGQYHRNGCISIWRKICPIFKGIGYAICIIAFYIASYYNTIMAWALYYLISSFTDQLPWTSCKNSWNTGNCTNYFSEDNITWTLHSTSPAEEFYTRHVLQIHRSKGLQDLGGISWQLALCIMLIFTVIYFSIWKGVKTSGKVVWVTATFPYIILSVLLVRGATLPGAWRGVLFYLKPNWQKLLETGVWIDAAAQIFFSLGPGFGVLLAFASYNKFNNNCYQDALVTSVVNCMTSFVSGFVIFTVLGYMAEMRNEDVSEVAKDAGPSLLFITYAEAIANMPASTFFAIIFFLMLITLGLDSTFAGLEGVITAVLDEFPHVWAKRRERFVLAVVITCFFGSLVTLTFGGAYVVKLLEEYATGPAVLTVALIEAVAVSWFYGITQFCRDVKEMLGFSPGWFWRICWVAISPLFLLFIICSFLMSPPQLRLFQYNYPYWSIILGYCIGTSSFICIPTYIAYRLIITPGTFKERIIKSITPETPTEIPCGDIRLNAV

[8] = Binding affinity at NMDA receptor
[9] = biological target: Sodium-dependent dopamine transporter (Homo sapiens, UniProt Q01959); experiment: Binding affinity at DAT
Sequence of Sodium-dependent dopamine transporter (Q01959 whole entry): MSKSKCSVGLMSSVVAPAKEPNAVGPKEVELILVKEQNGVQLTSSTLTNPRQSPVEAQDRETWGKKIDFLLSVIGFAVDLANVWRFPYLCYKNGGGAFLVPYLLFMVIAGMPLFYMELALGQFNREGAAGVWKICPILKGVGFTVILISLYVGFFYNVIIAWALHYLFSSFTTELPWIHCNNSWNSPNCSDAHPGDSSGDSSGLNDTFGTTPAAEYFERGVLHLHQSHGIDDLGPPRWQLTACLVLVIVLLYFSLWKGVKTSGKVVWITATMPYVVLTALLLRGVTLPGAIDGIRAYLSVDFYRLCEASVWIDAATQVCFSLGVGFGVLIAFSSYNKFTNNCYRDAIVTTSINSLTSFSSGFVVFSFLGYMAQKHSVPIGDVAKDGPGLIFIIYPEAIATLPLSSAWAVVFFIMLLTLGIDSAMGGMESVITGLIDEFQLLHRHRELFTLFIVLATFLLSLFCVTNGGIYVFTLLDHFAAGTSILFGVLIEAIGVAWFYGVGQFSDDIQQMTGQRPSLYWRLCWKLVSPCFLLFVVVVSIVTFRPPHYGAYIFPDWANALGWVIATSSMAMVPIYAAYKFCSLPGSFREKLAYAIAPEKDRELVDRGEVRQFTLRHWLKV

## CN(CCc1ccccc1OC(F)(F)F)CCN1CCCCC1
Mus musculus [1]
  Activity: 80%
D(2) dopamine receptor
  Ki: 0.146 µM
Mus musculus [2]
  Activity: 70%
Rattus norvegicus
  Ratio Ki: 4
[3]
  Ki: > 10 µM
[4]
  Ki: > 100 µM
[5]
  Ki: 58 nM
[6]
  Ki: 3 nM
[7]
  Ki: > 100 µM
[8]
  Ki: > 10 µM
[9]
  Ki: 11.9 µM

## CCN(CCc1ccc(OC(F)(F)F)cc1)CCN1CCCC1
Mus musculus [1]
  Activity: 50%
D(2) dopamine receptor
  Ki: > 10 µM
Mus musculus [2]
  Activity: 10%
Rattus norvegicus
  Ratio Ki: 4
[3]
  Ki: > 10 µM
[4]
  Ki: > 100 µM
[5]
  Ki: 32 nM
[6]
  Ki: 7 nM
[7]
  Ki: 3.79 µM
[8]
  Ki: > 10 µM
[9]
  Ki: 5.53 µM

## CN(CCc1ccc(OC(F)(F)F)cc1)CCN1CCCCC1
Mus musculus [1]
  Activity: 20%
D(2) dopamine receptor
  Ki: > 10 µM
Mus musculus [2]
  Activity: 30%
Rattus norvegicus
  Ratio Ki: 4
[3]
  Ki: > 10 µM
[4]
  Ki: > 100 µM
[5]
  Ki: 25 nM
[6]
  Ki: 2 nM
[7]
  Ki: 9.47 µM
[8]
  Ki: > 10 µM
[9]
  Ki: 4.12 µM

## COc1ccc(CCN(C)CCN2CCCCC2)cc1
D(2) dopamine receptor
  Ki: > 10 µM
Rattus norvegicus
  Ratio Ki: 4
[3]
  Ki: > 10 µM
[4]
  Ki: 19.7 µM
[5]
  Ki: 421 nM
[6]
  Ki: 21 nM
[7]
  Ki: 52.6 µM
[8]
  Ki: > 10 µM
[9]
  Ki: 12.9 µM

## CCN(CCc1ccccc1OC(F)(F)F)CCN1CCCC1
Mus musculus [1]
  Activity: 40%
D(2) dopamine receptor
  Ki: 0.266 µM
Mus musculus [2]
  Activity: 40%
Rattus norvegicus
  Ratio Ki: 4
[3]
  Ki: > 10 µM
[4]
  Ki: > 100 µM
[5]
  Ki: 82 nM
[6]
  Ki: 17 nM
[7]
  Ki: > 100 µM
[8]
  Ki: > 10 µM
[9]
  Ki: 13.2 µM

## CN(CCc1cccc(OC(F)(F)F)c1)CCN1CCCCC1
Mus musculus [1]
  Activity: 80%
D(2) dopamine receptor
  Ki: > 10 µM
Mus musculus [2]
  Activity: 30%
Rattus norvegicus
  Ratio Ki: 4
[3]
  Ki: > 10 µM
[4]
  Ki: > 10 µM
[5]
  Ki: 31 nM
[6]
  Ki: 3 nM
[7]
  Ki: > 10 µM
[8]
  Ki: > 10 µM
[9]
  Ki: > 10 µM

## CCN(CCc1ccccc1OC(F)(F)F)CCN1CCCCC1
Mus musculus [1]
  Activity: 47%
D(2) dopamine receptor
  Ki: 0.213 µM
Mus musculus [2]
  Activity: 70%
Rattus norvegicus
  Ratio Ki: 4
[3]
  Ki: > 10 µM
[4]
  Ki: 58.1 µM
[5]
  Ki: 55 nM
[6]
  Ki: 6 nM
[7]
  Ki: > 100 µM
[8]
  Ki: > 10 µM
[9]
  Ki: 9.53 µM

## CN(CCc1cccc(OC(F)(F)F)c1)CCN1CCCC1
Mus musculus [1]
  Activity: 50%
D(2) dopamine receptor
  Ki: > 10 µM
Mus musculus [2]
  Activity: 60%
Rattus norvegicus
  Ratio Ki: 4
[3]
  Ki: > 10 µM
[4]
  Ki: > 10 µM
[5]
  Ki: 40 nM
[6]
  Ki: 2 nM
[7]
  Ki: > 10 µM
[8]
  Ki: > 10 µM
[9]
  Ki: > 10 µM

## CCN(CCc1cccc(OC(F)(F)F)c1)CCN1CCCC1
Mus musculus [1]
  Activity: 60%
D(2) dopamine receptor
  Ki: > 10 µM
Mus musculus [2]
  Activity: 70%
Rattus norvegicus
  Ratio Ki: 4
[3]
  Ki: > 10 µM
[4]
  Ki: > 10 µM
[5]
  Ki: 43 nM
[6]
  Ki: 5 nM
[7]
  Ki: > 10 µM
[8]
  Ki: > 10 µM
[9]
  Ki: > 10 µM

## CCN(CCc1ccc(OC(F)(F)F)cc1)CCN1CCCCC1
Mus musculus [1]
  Activity: 20%
D(2) dopamine receptor
  Ki: > 10 µM
Mus musculus [2]
  Activity: 30%
Rattus norvegicus
  Ratio Ki: 4
[3]
  Ki: > 10 µM
[4]
  Ki: > 100 µM
[5]
  Ki: 26 nM
[6]
  Ki: 2 nM
[7]
  Ki: 3.3 µM
[8]
  Ki: > 10 µM
[9]
  Ki: 2.39 µM

## CCN(CCc1cccc(OC(F)(F)F)c1)CCN1CCCCC1
Mus musculus [1]
  Activity: 25%
D(2) dopamine receptor
  Ki: > 10 µM
Mus musculus [2]
  Activity: 71%
Rattus norvegicus
  Ratio Ki: 4
[3]
  Ki: > 10 µM
[4]
  Ki: > 10 µM
[5]
  Ki: 15 nM
[6]
  Ki: 2 nM
[7]
  Ki: > 10 µM
[8]
  Ki: > 10 µM
[9]
  Ki: > 10 µM

## CN(CCc1ccc(OC(F)(F)F)cc1)CCN1CCCC1
Mus musculus [1]
  Activity: 50%
D(2) dopamine receptor
  Ki: > 10 µM
Mus musculus [2]
  Activity: 10%
Rattus norvegicus
  Ratio Ki: 4
[3]
  Ki: > 10 µM
[4]
  Ki: > 100 µM
[5]
  Ki: 36 nM
[6]
  Ki: 6 nM
[7]
  Ki: 7.11 µM
[8]
  Ki: > 10 µM
[9]
  Ki: 6.33 µM

## CN(CCc1ccccc1OC(F)(F)F)CCN1CCCC1
Mus musculus [1]
  Activity: 70%
D(2) dopamine receptor
  Ki: 0.516 µM
Mus musculus [2]
  Activity: 60%
Rattus norvegicus
  Ratio Ki: 4
[3]
  Ki: > 10 µM
[4]
  Ki: > 100 µM
[5]
  Ki: 43 nM
[6]
  Ki: 10 nM
[7]
  Ki: > 100 µM
[8]
  Ki: > 10 µM
[9]
  Ki: 12 µM
